Converted amounts (≈) assume the structure as drawn.
What was measured:
Mus musculus = experiment: Ratio of AUC (0 to infinity) in C57/BL6 mouse at 20 mg/kg, po co-administered with amino-benzotriazole to AUC (0 to infinity) in C57/BL6 mouse at 20 mg/kg, po without co-administration of amino-benzotriazole; format: ADME, organism-based; settings: in vivo
[1] = system: Mycobacterium tuberculosis; experiment: Antimicrobial activity against GFP expressing recombinant Mycobacterium tuberculosis H37RvMA under GAST/Fe medium assessed as growth inhibition after 14 days by broth microdilution method; format: functional; settings: 336 h
[2] = system: Mycobacterium tuberculosis; experiment: Antimicrobial activity against Mycobacterium tuberculosis H37RvMA under GAST/Fe medium assessed as growth inhibition after 14 days by alamar blue assay; format: functional; settings: 336 h
How it was run: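 Broth microdilution in GAST/Fe medium against fully virulent Mtb H37RvMa or its derived strains (cytochrome bd oxidase deletion ΔcydKO; qcrB Ala317Thr point mutant). Plates were incubated 14 days, growth was read by Alamar Blue, and MIC90 was taken as the potency value.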

[3] = Kinetic solubility in FaSSIF at pH 6.5 after 2 hours at 25 degC by shake flask method; format: physicochemical; settings: read-out: Kinetic_solubility
Vero = experiment: Cytotoxicity against African green monkey Vero cells assessed as cell viability by MTT assay; format: cell-based; settings: Chlorocebus sabaeus
How it was run: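 VERO kidney epithelial cells from African green monkey were exposed to compounds at concentrations up to 100 μM, and IC₅₀ was reported.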

[4] = system: Mycobacterium tuberculosis; experiment: Antimicrobial activity against GFP expressing recombinant Mycobacterium tuberculosis H37RvMA under 7H9 medium assessed as growth inhibition after 14 days by broth microdilution method; format: functional; settings: 336 h
[5] = system: Mycobacterium tuberculosis; experiment: Antimicrobial activity against clinical isolates of Mycobacterium tuberculosis SAWC 2371 Haarlem under 7H9 medium assessed as growth inhibition after 14 days by alamar blue assay; format: functional; settings: 336 h
[6] = system: Mycobacterium tuberculosis; experiment: Antimicrobial activity against clinical isolates of Mycobacterium tuberculosis SAWC 3385 Cas1/Delhi under 7H9 medium assessed as growth inhibition after 14 days by alamar blue assay; format: functional; settings: 336 h
[7] = system: Mycobacterium tuberculosis; experiment: Antimicrobial activity against clinical isolates of Mycobacterium tuberculosis SAWC 3906 Atyp-beijing under 7H9 medium assessed as growth inhibition after 14 days by alamar blue assay; format: functional; settings: 336 h
[8] = system: Mycobacterium tuberculosis; experiment: Antimicrobial activity against clinical isolates of Mycobacterium tuberculosis SAWC 3933 LCC under 7H9 medium assessed as growth inhibition after 14 days by alamar blue assay; format: functional; settings: 336 h
Liver microsome [9] = experiment: Intrinsic clearance in human liver microsomes assessed per mg of protein at 0.1 uM by LC-MS/MS method in presence or absence of NADPH; format: ADME
Liver microsome [10] = experiment: Intrinsic clearance in rat liver microsomes assessed per mg of protein at 0.1 uM by LC-MS/MS method in presence or absence of NADPH; format: ADME
[11] = Intrinsic clearance in mouse liver microsomes assessed per mg of protein at 0.1 uM by LC-MS/MS method in presence or absence of NADPH; format: ADME
[12] = Metabolic stability in human liver S9 fractions assessed as residual compound at 0.1 uM after 40 mins by LC-MS/MS method in presence or absence of NADPH; format: ADME; settings: read-out: Stability
[13] = Half life in human plasma at 0.1 uM by LC-MS/MS method; format: ADME, cell-free
[14] = Octanol-phosphate buffer partition coefficient, log D of the compound at 100 uM at pH 7.4 after 3 hrs by shake flask method; format: physicochemical
[15] = Plasma protein binding in human at 5 uM preincubated for 1 hr by LC-MS/MS method; format: ADME, cell-free; settings: read-out: PPB (converted)
[16] = Apparent half-life in anesthetized C57/BL6 mouse at 5 mg/kg, iv by LC-MS method; format: ADME, organism-based; settings: in vivo, read-out: t1/2(app) (converted)
How it was run: (§1)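 C57/BL6 mice were given a single dose of 5 mg/kg iv or 20 mg/kg po. Each dose was tested alone and co-dosed with aminobenzotriazole, a nonspecific cytochrome P450 inhibitor. Plasma exposure was followed, and each parameter is the mean of three animals.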

[17] = Apparent half-life in C57/BL6 mouse at 20 mg/kg, po by LC-MS method; format: ADME, organism-based; settings: in vivo, read-out: t1/2(app) (converted); how it was run: as §1
[18] = Apparent half-life in anesthetized C57/BL6 mouse at 5 mg/kg, iv co-administered with amino-benzotriazole by LC-MS method; format: ADME, organism-based; settings: in vivo, read-out: t1/2(app) (converted); how it was run: as §1
[19] = Apparent half-life in C57/BL6 mouse at 20 mg/kg, po co-administered with amino-benzotriazole by LC-MS method; format: ADME, organism-based; settings: in vivo, read-out: t1/2(app) (converted); how it was run: as §1
[20] = Total clearance in anesthetized C57/BL6 mouse at 5 mg/kg, iv by LC-MS method; format: ADME, organism-based; settings: in vivo; how it was run: as §1
[21] = Total clearance in anesthetized C57/BL6 mouse at 5 mg/kg, iv co-administered with amino-benzotriazole by LC-MS method; format: ADME, organism-based; settings: in vivo; how it was run: as §1
[22] = Volume of distribution in anesthetized C57/BL6 mouse at 5 mg/kg, iv by LC-MS method; format: ADME, organism-based; settings: in vivo; how it was run: as §1
[23] = Volume of distribution in anesthetized C57/BL6 mouse at 5 mg/kg, iv co-administered with amino-benzotriazole by LC-MS method; format: ADME, organism-based; settings: in vivo; how it was run: as §1
[24] = Cmax in anesthetized C57/BL6 mouse at 5 mg/kg, iv by LC-MS method; format: ADME, organism-based; set-up: dose 5 mg/kg, route intravenous; settings: in vivo; how it was run: as §1
[25] = Cmax in C57/BL6 mouse at 20 mg/kg, po by LC-MS method; format: ADME, organism-based; set-up: dose 20 mg/kg, route oral; settings: in vivo; how it was run: as §1
[26] = Cmax in anesthetized C57/BL6 mouse at 5 mg/kg, iv co-administered with amino-benzotriazole by LC-MS method; format: ADME, organism-based; set-up: dose 5 mg/kg, route intravenous; settings: in vivo; how it was run: as §1
[27] = Cmax in C57/BL6 mouse at 20 mg/kg, po co-administered with amino-benzotriazole by LC-MS method; format: ADME, organism-based; set-up: dose 20 mg/kg, route oral; settings: in vivo; how it was run: as §1
[28] = Tmax in anesthetized C57/BL6 mouse at 5 mg/kg, iv by LC-MS method; format: ADME, organism-based; settings: in vivo; how it was run: as §1
[29] = Tmax in C57/BL6 mouse at 20 mg/kg, po by LC-MS method; format: ADME, organism-based; settings: in vivo; how it was run: as §1
[30] = Tmax in anesthetized C57/BL6 mouse at 5 mg/kg, iv co-administered with amino-benzotriazole by LC-MS method; format: ADME, organism-based; settings: in vivo; how it was run: as §1
[31] = Tmax in C57/BL6 mouse at 20 mg/kg, po co-administered with amino-benzotriazole by LC-MS method; format: ADME, organism-based; settings: in vivo; how it was run: as §1
[32] = AUC (0 to infinity) in anesthetized C57/BL6 mouse at 5 mg/kg, iv by LC-MS method; format: ADME, organism-based; set-up: dose 5 mg/kg, route intravenous, time infinity; settings: in vivo; how it was run: as §1
[33] = AUC (0 to infinity) in C57/BL6 mouse at 20 mg/kg, po by LC-MS method; format: ADME, organism-based; set-up: dose 20 mg/kg, route oral, time infinity; settings: in vivo; how it was run: as §1
[34] = AUC (0 to infinity) in anesthetized C57/BL6 mouse at 5 mg/kg, iv co-administered with amino-benzotriazole by LC-MS method; format: ADME, organism-based; set-up: dose 5 mg/kg, route intravenous, time infinity; settings: in vivo; how it was run: as §1
[35] = AUC (0 to infinity) in C57/BL6 mouse at 20 mg/kg, po co-administered with amino-benzotriazole by LC-MS method; format: ADME, organism-based; set-up: dose 20 mg/kg, route oral, time infinity; settings: in vivo; how it was run: as §1
[36] = Oral bioavailability in C57/BL6 mouse at 20 mg/kg by LC-MS method; format: ADME, organism-based; settings: in vivo; how it was run: as §1
[37] = Oral bioavailability in C57/BL6 mouse at 20 mg/kg co-administered with amino-benzotriazole by LC-MS method; format: ADME, organism-based; settings: in vivo; how it was run: as §1
[38] = Ratio of Cmax in C57/BL6 mouse at 20 mg/kg, po co-administered with amino-benzotriazole to MIC90 for Mycobacterium tuberculosis H37RvMA in GAST/Fe medium
[39] = Metabolic stability in human liver microsomes assessed as residual compound at 0.1 uM after 30 mins by LC-MS/MS method in presence or absence of NADPH; format: ADME; settings: read-out: Stability
[40] = Metabolic stability in rat liver microsomes assessed as residual compound at 0.1 uM after 30 mins by LC-MS/MS method in presence or absence of NADPH; format: ADME; settings: read-out: Stability
[41] = Metabolic stability in mouse liver microsomes assessed as residual compound at 0.1 uM after 30 mins by LC-MS/MS method in presence or absence of NADPH; format: ADME; settings: read-out: Stability
Liver [42] = experiment: Drug metabolism in BALB/c mouse liver microsomes assessed as formation of 7-Amino-2-benzyl-4-methyl-1,3-dioxo-2,3-dihydro-1H-pyrrolo-[3,4-c]pyridine-6-carboxylic Acid at 10 uM after 1 hr by LC-MS analysis; format: ADME
Liver [43] = experiment: Drug metabolism in BALB/c mouse liver microsomes assessed as formation of 7-Amino-2-benzyl-4-methyl-1,3-dioxo-2,3-dihydro-1H-pyrrolo-[3,4-c]pyridine-6-carboxamide at 10 uM after 1 hr by LC-MS analysis; format: ADME
Liver [44] = experiment: Drug metabolism in BALB/c mouse liver microsomes assessed as formation of 7-Amino-2-benzyl-N-cyano-4-methyl-1,3-dioxo-2,3-dihydro-1Hpyrrolo[3,4-c]pyridine-6-carboxamide at 10 uM after 1 hr by LC-MS analysis; format: ADME
Plasma [45] = experiment: Drug metabolism in C57/BL6 mouse plasma assessed as formation of 7-Amino-2-benzyl-4-methyl-1,3-dioxo-2,3-dihydro-1H-pyrrolo-[3,4-c]pyridine-6-carboxylic Acid by LC-MS analysis; format: ADME, cell-free
Plasma [46] = experiment: Drug metabolism in C57/BL6 mouse plasma assessed as formation of 7-Amino-2-benzyl-4-methyl-1,3-dioxo-2,3-dihydro-1H-pyrrolo-[3,4-c]pyridine-6-carboxamide by LC-MS analysis; format: ADME, cell-free
Plasma [47] = experiment: Drug metabolism in C57/BL6 mouse plasma assessed as formation of 7-Amino-2-benzyl-N-cyano-4-methyl-1,3-dioxo-2,3-dihydro-1Hpyrrolo[3,4-c]pyridine-6-carboxamide by LC-MS analysis; format: ADME, cell-free

Cc1noc(-c2nc(C)c3c(c2N)C(=O)N(Cc2cccc(Cl)c2)C3=O)n1
Ratio AUC (Mus musculus): 10 | MIC90 [1]: 0.065 µM | MIC90 [2]: < 0.156 µM | solubility kinetic at 2 h [3]: 72 µM (≈ 27.6 µg/mL) | IC50 (Vero): > 100 µM | MIC90 [4]: > 20 µM | MIC90 [5]: 0.6 µM (≈ 0.23 µg/mL) | MIC90 [6]: 0.6 µM (≈ 0.23 µg/mL) | MIC90 [7]: 0.15 µM (≈ 0.0576 µg/mL) | MIC90 [8]: 0.15 µM (≈ 0.0576 µg/mL) | CLint (Liver microsome [9]): < 11.6 µL/min/mg | CLint (Liver microsome [10]): < 11.6 µL/min/mg | CLint [11]: < 11.6 µL/min/mg | remaining at 40 min, 0.1 µM [12]: 97% | half-life at 0.1 µM [13]: 1.03 h | logD at 3 h, 100 µM [14]: 3.34 | fraction unbound at 1 h, 5 µM [15]: 0.033 | half-life [16]: 7.01 h | half-life [17]: 2.19 h | half-life [18]: 7.31 h | half-life [19]: 3.39 h | clearance [20]: 171 mL/min/kg | clearance [21]: 94.5 mL/min/kg | Vd [22]: 104 L/kg | Vd [23]: 53.1 L/kg | Cmax [24]: 622 nM | Cmax [25]: 33 nM | Cmax [26]: 1530 nM | Cmax [27]: 167 nM | Tmax [28]: 0.17 h | Tmax [29]: 1 h | Tmax [30]: 0.17 h | Tmax [31]: 0.5 h | AUC(0-inf) [32]: 1.27 µM·h | AUC(0-inf) [33]: 0.133 µM·h | AUC(0-inf) [34]: 2.65 µM·h | AUC(0-inf) [35]: 1.33 µM·h | bioavailability [36]: 2% | bioavailability [37]: 26% | Ratio [38]: 2

Cc1noc(-c2nc(C)c3c(c2N)C(=O)N(Cc2ccccc2)C3=O)n1
MIC90 [2]: 0.625 µM (≈ 0.218 µg/mL) | solubility kinetic at 2 h [3]: < 5 µM | remaining at 0.5 h, 0.1 µM [39]: 57% | remaining at 0.5 h, 0.1 µM [40]: 100% | remaining at 0.5 h, 0.1 µM [41]: 98% | IC50 (Vero): > 100 µM | Drug metabolism (Liver [42]): metabolite_detected | Drug metabolism (Liver [43]): metabolite_detected | Drug metabolism (Liver [44]): metabolite_detected | Drug metabolism (Plasma [45]): metabolite_detected | Drug metabolism (Plasma [46]): metabolite_detected | Drug metabolism (Plasma [47]): metabolite_detected
